Screening results: PubChem BioAssay, Broad Institute
The list is not random: actives were taken first. Their share in the collection is about 3.6%.
SKKanGAS inh = S. pyogenes SKKanGAS growth inhibitors in kanamycin, primary screen, streptokinase expression inhibitor project, SKKanGAS strain, BacTiter-Glo luminescence; 6 h; 1.3% of 300,000 active; inhibition, % at 7.5 µM;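 active means mean replicate score, as percent of positive control median, at least 50; inconclusive means mean below 50 but one replicate at or above 50; inactive means mean and every replicate below 50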;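 further: strain carries kanamycin resistance gene driven by streptokinase promoter and grows in 40 µg/ml kanamycin; loss of luminescence reflects streptokinase promoter inhibition or plain growth inhibition; 0% = median of DMSO wells and 100% = positive control at its reference dose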
PfHsp90 yeast 2 = growth inhibition of PfHsp90-expressing yeast, primary screen, antimalarial PfHsp90 inhibitor project, S. cerevisiae, BacTiter-Glo luminescence, single point, set 2; BacTiter-Glo ATP, 48 h; yeast lacking PDR1 and PDR3 efflux regulators; inhibition, % at 9.4 µM; 0.32% of 310,000 active; AID 504621, 2011;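 active means every replicate shows inhibition above about 80%, whatever the replicate mean, limit read from the data; inconclusive means mean inhibition reaches the set limit but some replicate falls short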;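 further: 0% = DMSO neutral controls and 100% = 20 µM radicicol positive controls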
CSC inhib = cancer stem cell viability inhibitors, primary screen, luminescence. cancer stem cell-like cells viability. AID 2717, 2010. 1.1% of 300,000 active. inhibition, % at 7.5 µM; in the data active means inhibition above about 75%; inconclusive means no clear call, values can overlap the other calls; tested in HMLE shEcad cells
Beta apoptosis = inhibitors of cytokine-induced beta cell apoptosis, primary screen, luminescence | AID 435005, 2010 | 0.8% of 300,000 active | INS-1E cytokine-induced death, ATP luminescence, 48 h; percent of positive-control rescue, neutral wells zero | protection from apoptosis, % (test concentration not listed);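 active means Every replicate reaches about 75%, or at least half do and their mean reaches it too, limit read from the data; inconclusive means At least half of replicates reach the limit but their mean does not; inactive means Under half of replicates reach the limit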;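 further: 0% = cytokine-treated negative control wells and 100% = positive control rescue; higher means more ATP so stronger rescue from cytokine killing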
T cruzi repl = inhibitors of intracellular T. cruzi growth, primary screen, luminescence, NIH3T3 host cells. T. cruzi beta-gal in NIH3T3, 90 h. inhibition, % (concentration not given with the values). 1.4% of 300,000 active;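 active means mean inhibition across valid replicates above about 55%, limit read from the data; inconclusive means mean below that limit but half or more replicates reach it; inactive means mean below it, under half of replicates reach it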;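 further: signal also drops with host cell toxicity which is not excluded here; 0% = plate median of DMSO wells and 100% = zero luminescence signal; higher percent means less beta-gal luminescence so fewer parasites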
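Material: NIH/3T3 host cells with β-galactosidase reporter T. cruzi; Input: 5,000 host fibroblasts per well; Medium: DMEM, 2% fetal bovine serum; Compound: 50 nL DMSO compound solution per well; Schedule: 3 h host attachment, then at least 90 h co-culture; Detection: luminescent β-galactosidase signal after 60 min lysis.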
HIF act = HIF pathway transcriptional activators, primary screen, cell-based, U2OS HRE-luciferase, luminescence; activation, % at 7.5 µM (by protocol); U2OS HRE-luciferase reporter; normalized: DMSO 0%, desferrioxamine 100%; 0.32% of 300,000 active;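 active means mean activation of at least 10% of the iron chelator positive control signal, with at least half of replicates also reaching 10%; inconclusive means mean and replicate majority disagree about reaching 10%; inactive means mean and most replicates under 10%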
Starred values were filed as active, the others as inactive; ? = inconclusive; / = no result shown.

SMILES	SKKanGAS inh	PfHsp90 yeast 2	CSC inhib	Beta apoptosis	T cruzi repl	HIF act
CCCCCC(=O)NC(=S)NC1C2CC3CC(C2)CC1C3 (stereo not drawn)	83.2*	-23.2	57.0	/	29.7	0.2
CCOC(=O)c1sc(-c2cccc(C(F)(F)F)c2)nc1O	0.6	-25.3	-13.8	-14.2	7.0	-0.1
O=C(Cn1c2[n+](c3ccc(C(F)(F)F)cc31)CCCCC2)c1cccc([N+](=O)[O-])c1	6.1	4.9	0.7	0.8	4.2	0.0
CC(C)CNS(=O)(=O)c1ccc(CCC(=O)N2CCC(C(N)=O)CC2)cc1	-10.0	3.0	-7.7	-4.1	4.4	-0.7
Oc1ccc(/C=N/Nc2nc(N3CCCCCC3)nc(N3CCCCCC3)n2)c(O)c1	111.5*	-0.2	/	1.8	42.7	0.5
CCOc1ccc(N=c2cc(-c3ccc(OC)cc3)oc3ccccc23)cc1	0.7	1.6	3.2	20.5	57.4*	1.1
Cn1c(N2CCOCC2)c(/C=N/OC(=O)c2ccc(F)cc2)c2ccccc21	7.6	16.6	11.9	64.7	64.6*	0.2
CCOc1ccc(/C=N/n2cc(-c3ccccc3)[nH]c2=S)cc1	16.3	-11.6	0.8	34.4	72.9*	3.0
CCc1ccc2nc(N3C(=O)C(O)=C(C(=O)c4ccco4)C3c3cccs3)sc2c1 (stereo not drawn)	88.1*	10.1	20.8	-0.2	-5.1	2.6
Cc1cc2c(c(/C=C/C(=O)c3ccccc3)c1)OC1(C=C2)Oc2ccccc2C(=O)N1C (stereo not drawn)	22.4	5.5	138.0*	-4.9	42.5	0.3
COc1cc(/C=N/NC(=O)c2ccccc2)ccc1O	-6.0	4.9	13.0	-0.2	-5.7	1.5
COc1ccc(C(=O)NCC(=O)N/N=C/c2cn(C)c3ccccc23)cc1OC	/	11.6	-13.4	14.1	/	/
COc1ccc(C(=O)C2CCCN(C(=O)C3CCOCC3)C2)cc1OC (stereo not drawn)	-2.1	-7.5	-2.8	-0.6	-1.6	423.6*
O=C(NC1CCCCC1)C(c1ccccc1)N(C(=O)Cc1ccsc1)c1ccccc1 (stereo not drawn)	2.0	22.6	-8.0	-8.3	-0.5	-0.1
O=C(Nc1ccc(F)cc1)Nc1cc(OCC(F)(F)F)cc(OCC(F)(F)F)c1	77.9*	20.4	50.6	105.9*	44.3	-4.1
O=C(CC1SC(N2CCCC2)=NC1=O)Nc1ccc(C(=O)Nc2ncccc2O)cc1 (stereo not drawn)	5.6	4.0	/	-1.1	-11.2	20.4*
CN1c2ccccc2-c2nc3ccccc3n2C1c1cccs1 (stereo not drawn)	6.7	-16.0	9.3	-3.0	0.5	0.3
O=S(=O)(Nc1ccncc1)c1cc(Cl)c(Cl)cc1Cl	-1.1	7.4	-10.3	-1.8	-6.8	-0.3
CCOC(=O)c1c(C)[nH]c(C(=O)OCC(=O)N(C)c2c(N)n(Cc3ccccc3)c(=O)[nH]c2=O)c1C	/	2.2	3.7	2.7	/	/
O=C1c2cc(F)ccc2-n2c1nc1ccccc1c2=O	39.3	89.6*	39.2	62.0	52.3	-0.9
Cc1cc(C)n(CC(=O)NC2C(=O)N3C(C(=O)O)=C(CSc4nnc(C)s4)CSC23)n1 (stereo not drawn)	/	-2.4	11.8	3.3	-1.5	0.0
Cc1ccc(-c2nc3c(Cl)cc(Cl)cc3c(=O)n2O)cc1	90.2*	72.2	32.1	5.5	-15.2	-18.6
Cc1sc(NC(=O)c2ccco2)c(CN2CCN(Cc3ccccc3)CC2)c1C	12.3	-4.8	-10.6	-5.1	58.9*	0.3
O=C1CC(c2ccccc2)CC2=C1C=Nc1ccccc1N2 (stereo not drawn)	-1.6	7.2	41.5	-11.4	-2.9	1.0
COCCCNc1ncnc2ccc(C)cc12	3.8	1.7	-12.8	63.1	5.2	0.5
SMILES	SKKanGAS inh	PfHsp90 yeast 2	CSC inhib	Beta apoptosis	T cruzi repl	HIF act
COc1cc2ccccc2cc1C(=O)Nc1sc2c(c1C(N)=O)CCN(C(C)C)C2	0.6	23.8	95.0*	111.9*	16.0	-4.7
COc1ccc2[nH]c(C)c(CCN(Cc3cccs3)C(=S)Nc3cccc(F)c3)c2c1	17.4	9.3	7.3	-0.4	62.9*	0.4
O=C(N/N=C/c1c(O)ccc2ccccc12)Nc1ccccc1	92.9*	/	15.3	2.8	2.5	0.2
C=C(NC(=O)C(=C)NC(=O)c1csc(C2=NC3c4csc(n4)C4NC(=O)c5csc(n5)C(C(C)(O)C(C)O)NC(=O)C5CSC(=N5)/C(=C/C)NC(=O)C(C(C)O)NC(=O)c5csc(n5)C3(CC2)NC(=O)C(C)NC(=O)C(=C)NC(=O)C(=C)NC(=O)C(C(C)C)NC2C=Cc3c(C(C)O)cc(nc3C2O)C(=O)OC4C)n1)C(N)=O (stereo not drawn)	/	-27.0	/	/	/	/
CCCCCCOC(=O)/C=C/c1c(C)[nH]c(=O)[nH]c1=O	86.1*	-0.4	34.0	-12.8	40.6	-0.6
Cc1ccc2nc(NNC(=O)c3ccc(S(=O)(=O)N4CCc5ccccc5C4)cc3)sc2c1	79.4*	10.5	102.3*	98.4*	71.0*	98.7*
COc1ccc(-c2c[n+]3c(n2-c2c(C)n(C)n(-c4ccccc4)c2=O)CCCCC3)cc1	-2.5	-16.9	-9.2	-4.0	-28.0	0.4
